Assay results reported in PubChem BioAssay.
Inconclusive results are not listed.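 The calls were made as follows, unless noted: active = RAM network inhibition above 8.4% in each of two replicates, 3 SD over the compound average; inconclusive = above 8.4% inhibition in only one replicate; inactive = 8.4% inhibition or less in each replicate.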

How the values were obtained:
[1] = OD615 S. cerevisiae growth inhibition, permissive medium, pilot counter-assay, permissive growth control for S. cerevisiae lifespan shortening project (AID 705;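 active = growth inhibition above 25% in both replicates, a cutoff set 3 SD above the mean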); conditions: OD615, 24 h, at 10 µM, stronger effect = higher value
Procedure, shortened: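 System: Engineered DeaD yeast | Buffer or medium: SC raffinose/galactose permissive medium | Incubation: Cells pre-grown 4 h, then 24 h compound exposure, 30 °C humidified | Measured by: Absorbance (optical density) at 615 nm | Read-out: Reduction in yeast growth (OD615)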

[2] = Restrictive medium S. cerevisiae growth inhibition, OD615, pilot screen of yeast lifespan reduction project, restrictive growth control (AID 706;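 active = growth inhibition above a set limit, 3 SD over mean compound inhibition, in both replicates, cut at about 43% in these data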;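 also: modified DeaD lifespan yeast strain shifted to restrictive glucose medium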); conditions: OD615, 48 h, at 10 µM, stronger effect = higher value
Procedure, shortened: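 Material: modified S. cerevisiae; Medium: glucose-based CSMM-D restrictive medium; Compound dosing: one concentration, 10 µM final, 0.25% DMSO; Incubation: 48 h compound exposure at 30 °C; Measured by: OD615.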

[3] = viability gain of MRP-1-high H69AR cells under doxorubicin, pilot screen, MRP-1 activator project, CellTiter-Glo, duplicate (AID 807;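 active = viability increase at or above a cutoff of the median across tested compounds plus 3 SD, cut at about 8.5% in these data, passing the limit was not always enough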;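 also: compound pretreatment 18-22 h then 72 h combined with doxorubicin; 0% = doxorubicin alone and 100% = vehicle without doxorubicin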); conditions: H69AR viability with doxorubicin, CellTiter-Glo luminescence; at 10 µM; stronger effect = higher value
[4] = growth suppression of beta-catenin knockout HCT116, pilot screen, human colon tumor cells (AID 823;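 active = cell viability at or below a set limit in both duplicate runs, the limit being the all-compound median minus 4 SD, cut at about 23% in these data, passing the limit was not always enough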;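 also: 0% = wells killed by 20 µM Hyamine and 100% = untreated DMSO cell wells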); conditions: CellTiter-Glo, 60 h, at 10 µM, stronger effect = lower value
[5] = growth suppression of PTEN-deleted HCT116, pilot screen, cell-based, HCT116 clonal line, CellTiter-Glo (AID 824;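 active = viability at or below 27.92% in each of two runs, the all-compound median minus 4 SD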;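 also: 0% = 20 µM Hyamine control and 100% = vehicle cell control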); conditions: 60 h, at 10 µM, stronger effect = lower value
[6] = inhibitors of the yeast RAM network, pilot screen, dse1pr::URA3 reporter, 5-FOA selection (AID 869;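 active = inhibition over a set limit, the all-compound mean plus 3 SD, in both replicate runs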;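 also: 0% = DMSO wells with no growth and 100% = 10 µM 1-NA-PP1 with full growth; RAM network block rescues cells from 5-FOA so hits raise OD615 growth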); conditions: S. cerevisiae dse1pr::URA3 5-FOA growth, OD615, 2 d; at 10 µM; stronger effect = higher value; strain carries analog-sensitive mutant Cbk1 kinase
[7] = RAM signaling pathway blockade in yeast – S. cerevisiae, Pdr1DBD-CYC8 efflux-inhibited sensitized strain, primary screen (AID 1298);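 also: 0% = DMSO untreated cells without growth and 100% = 10 µM 1-NA-PP1 full growth; higher means more yeast growth rescued from 5-FOA killing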; conditions: S. cerevisiae cbk1-as DSE1-URA3 strain, 5-FOA growth OD615, 2 d; at 50 µM; stronger effect = higher value

COc1cc(Br)cc(-c2nc3c(c(=O)[nH]c(=O)n3Cc3ccccc3)n2C)c1O
inactive: growth inhibition [1] 3.34% | growth inhibition [2] -0.8% | viability increase [3] -1.31% | viability [4] 89.6% | viability [5] 87.6% | inhibition [6] 2.02% | RAM network inhibition [7] 3.23%

CN(C)c1cc(-c2ccccc2)nc(N)n1
inactive: growth inhibition [1] -13.3% | growth inhibition [2] -15.5% | viability increase [3] -6.2% | viability [4] 64.2% | viability [5] 55.8% | inhibition [6] 2.73% | RAM network inhibition [7] 0.09%

CCc1ccc(Cn2nnc(C(=O)Nc3cccc(C)c3)c2N)cc1
inactive: growth inhibition [1] -7.21% | growth inhibition [2] -2.92% | viability increase [3] -0.67% | viability [4] 102% | viability [5] 95.9% | inhibition [6] 3.39% | RAM network inhibition [7] 8.18%

O=C1c2oc3ccc(Cl)cc3c(=O)c2C(c2ccco2)N1CCN1CCOCC1 (configuration not stated)
inactive: growth inhibition [1] -2.05% | growth inhibition [2] -4.56% | viability increase [3] -5.51% | viability [4] 89.6% | viability [5] 90.4% | inhibition [6] 0.415% | RAM network inhibition [7] -1.88%

COC(=O)CSc1nc2ccccc2nc1SCC(=O)OC
inactive: growth inhibition [1] -11.7% | growth inhibition [2] -9.89% | viability increase [3] -2% | viability [4] 93.4% | viability [5] 92% | inhibition [6] 2.12% | RAM network inhibition [7] 7.83%

Cc1onc(-c2ccccc2Cl)c1C(=O)N(C)C1CCCCC1
inactive: growth inhibition [1] -18.5% | growth inhibition [2] -9.2% | viability increase [3] -2.42% | viability [4] 46.5% | viability [5] 63.2% | inhibition [6] -0.15% | RAM network inhibition [7] 2.15%

Cn1nc(-c2ccc(Cl)cc2)c2cc(C(=O)N3CCN(C(=O)c4ccco4)CC3)sc21
inactive: growth inhibition [1] 5.26% | growth inhibition [2] 15.6% | viability increase [3] -6.46% | viability [4] 66.6% | viability [5] 66.2% | inhibition [6] 0.755% | RAM network inhibition [7] 4.92%

CC(C)N(Cc1nc(-c2ccc(Cl)cc2)no1)C(=O)CCCN1C(=O)c2ccccc2C1=O
inactive: growth inhibition [1] -14.4% | growth inhibition [2] -15.6% | viability increase [3] 5.41% | viability [4] 104% | viability [5] 91.6% | inhibition [6] 1.4% | RAM network inhibition [7] 6.24%

COc1cccc(C(=O)NC2CC3CCCC(C2)N3CC(=O)Nc2ccc(N(C)C)cc2)c1 (configuration not stated)
inactive: growth inhibition [1] -14.1% | growth inhibition [2] -14.7% | viability increase [3] -0.9% | viability [4] 85.4% | viability [5] 87.8% | inhibition [6] 0.955% | RAM network inhibition [7] 1.97%

Cn1c(NC(=O)c2ccc(F)c(F)c2)cc(=O)n(C)c1=O
inactive: growth inhibition [1] -2.93% | growth inhibition [2] -3.23% | viability increase [3] -1.64% | viability [4] 95.7% | viability [5] 93.4% | inhibition [6] 0.925% | RAM network inhibition [7] 0.81%

O=C(Cn1c(N2CCN(c3ccccc3)CC2)nc2ccccc21)c1ccccc1
inactive: growth inhibition [1] -10.3% | growth inhibition [2] -9.96% | viability increase [3] -3.76% | viability [4] 84.3% | viability [5] 93.6% | inhibition [6] 2.6% | RAM network inhibition [7] 4.62%

Nc1c(Br)cc(Br)c(N2CCCC2=O)c1Br
inactive: growth inhibition [1] -6.31% | growth inhibition [2] -7.93% | viability increase [3] -2.68% | viability [4] 92.6% | viability [5] 92.7% | inhibition [6] 1.68% | RAM network inhibition [7] 0.63%

c1ccc2c(c1)ncc1cccn12
inactive: growth inhibition [1] -16.6% | growth inhibition [2] -12.8% | viability increase [3] -5.24% | viability [4] 104% | viability [5] 89% | inhibition [6] 2.58% | RAM network inhibition [7] 5.07%

COc1ccc(C2C(C(N)=O)=C(C)Nc3nc(-c4ccccc4Cl)nn32)c(OC)c1 (configuration not stated)
inactive: growth inhibition [1] -17.8% | growth inhibition [2] -11.2% | viability increase [3] -0.07% | viability [4] 93.9% | viability [5] 94.7% | inhibition [6] 1.21% | RAM network inhibition [7] -1.06%

Cc1ccc(N2CC(c3nc4ccccc4[nH]3)CC2=O)c(C)c1 (configuration not stated)
inactive: growth inhibition [1] -14.1% | growth inhibition [2] -17% | viability increase [3] 0.06% | viability [4] 107% | viability [5] 94.4% | inhibition [6] 1.45% | RAM network inhibition [7] 0.01%

O=C(NCCCN1CCC(Cc2ccccc2)CC1)C1CCC(=O)N1C1CCCC1 (configuration not stated)
inactive: growth inhibition [1] 0.095% | growth inhibition [2] 10.8% | viability increase [3] -0.92% | viability [4] 79.7% | viability [5] 96.9% | inhibition [6] 0.3% | RAM network inhibition [7] 1.85%

CCOC(=O)N1CCN(S(=O)(=O)c2cccc3nonc23)CC1
inactive: growth inhibition [1] -9.77% | growth inhibition [2] -27.6% | viability increase [3] -1.56% | viability [4] 90.5% | viability [5] 92.2% | inhibition [6] 1.68% | RAM network inhibition [7] 5.47%

Cc1nc2ccccc2c2oc(C(=O)NC3CC3)cc12
inactive: growth inhibition [1] -8% | growth inhibition [2] 5.36% | viability increase [3] -2.61% | viability [4] 112% | viability [5] 89.6% | inhibition [6] 0.79% | RAM network inhibition [7] -1.66%

CCOC(=O)CN1C(=O)C(O)(CC(=O)c2ccccn2)c2ccccc21 (configuration not stated)
inactive: growth inhibition [1] -10.3% | growth inhibition [2] 3.35% | viability increase [3] -4.5% | viability [4] 82.8% | viability [5] 92% | inhibition [6] 1.31% | RAM network inhibition [7] 1.78%

Cc1cccc(-n2c(O)c(C=Nc3ccc4c(c3)OCO4)c3ccccc3c2=O)n1
inactive: growth inhibition [1] 1.54% | growth inhibition [2] -8.37% | viability increase [3] -0.5% | viability [4] 89.3% | viability [5] 80.2% | inhibition [6] 0.93% | RAM network inhibition [7] 2.46%

OC(CN1C2=NCCCN2c2ccccc21)c1ccc(Cl)cc1 (configuration not stated)
inactive: growth inhibition [1] -8.91% | growth inhibition [2] 2.81% | viability increase [3] -4.02% | viability [4] 73.8% | viability [5] 76.1% | inhibition [6] 1.26% | RAM network inhibition [7] 3.02%

COc1cccc(C2CC(c3ccccc3OC)n3ncnc3N2)c1 (configuration not stated)
inactive: growth inhibition [1] -4.81% | growth inhibition [2] 8.07% | viability increase [3] -5.2% | viability [4] 90.1% | viability [5] 71.2% | inhibition [6] 0.455% | RAM network inhibition [7] -0.26%

CC(C)Oc1cc(O)c2c(=O)c(-c3ccc(O)cc3)coc2c1
inactive: growth inhibition [1] -14.2% | growth inhibition [2] -15.1% | viability increase [3] -6.33% | viability [4] 79.8% | viability [5] 64.5% | inhibition [6] 0.605% | RAM network inhibition [7] -3.3%

O=C(CSc1ccccc1)NCc1cccnc1
inactive: growth inhibition [1] -4.86% | growth inhibition [2] -3.68% | viability increase [3] -1.64% | viability [4] 99.5% | viability [5] 97% | inhibition [6] 0.995% | RAM network inhibition [7] 0.53%

COC(=O)c1cn(NC(=O)CC2CCCCC2)c(=O)c2ccccc12
inactive: growth inhibition [1] 7.57% | growth inhibition [2] 1.75% | viability increase [3] 0.01% | viability [4] 94% | viability [5] 91.7% | inhibition [6] 0.24% | RAM network inhibition [7] 2.22%

COc1ccc(C2CC(=O)N3CN(c4ccc(C)c(Cl)c4)CSC3=C2C#N)cc1OC (configuration not stated)
inactive: growth inhibition [1] 2.02% | growth inhibition [2] 21.1% | viability increase [3] -4.27% | viability [4] 85.7% | viability [5] 93.6% | inhibition [6] 0.435% | RAM network inhibition [7] -1.09%

CCCCOC(=O)C(C)Oc1ccc(=O)n(-c2ccccc2)n1 (configuration not stated)
inactive: growth inhibition [1] -4.39% | growth inhibition [2] -6.44% | viability increase [3] -1.41% | viability [4] 98% | viability [5] 88.4% | inhibition [6] 1.26% | RAM network inhibition [7] 2.76%

CCc1nc2oc(C(=O)c3ccccc3)c(N)c2c2c1COC(C)(C)C2
inactive: growth inhibition [1] -10.5% | growth inhibition [2] -9.15% | viability increase [3] -4.48% | viability [4] 81.6% | viability [5] 80.1% | inhibition [6] 0.79% | RAM network inhibition [7] 0.85%

CCOC(=O)N1CCN(c2cc(C)nc3nc(C)nn23)CC1
inactive: growth inhibition [1] -11.9% | growth inhibition [2] -9.88% | viability increase [3] -1.28% | viability [4] 105% | viability [5] 97.1% | inhibition [6] 3.44% | RAM network inhibition [7] 2.21%

CS(=O)(=O)Nc1ccc2c3c(cccc13)CC2
inactive: growth inhibition [1] -15.4% | growth inhibition [2] -15.1% | viability increase [3] -1.25% | viability [4] 97.7% | viability [5] 90.1% | inhibition [6] 1.14% | RAM network inhibition [7] 7.52%

CCOC(=O)NCc1ccc(CNC(=O)OCC)cc1
inactive: growth inhibition [1] -9.67% | growth inhibition [2] 4.35% | viability increase [3] -1.96% | viability [4] 97.1% | viability [5] 90% | inhibition [6] 0.81% | RAM network inhibition [7] 0.57%

CCOC(=O)C1=C(C)NC(C)=C(C(=O)OCC)C1c1nc2ccccc2[nH]1
inactive: growth inhibition [1] -21.8% | growth inhibition [2] -11.2% | viability increase [3] -1.33% | viability [4] 96.2% | viability [5] 96.3% | inhibition [6] 0.96% | RAM network inhibition [7] 1.43%

Cc1ccc2nc(NC(=O)CCNS(=O)(=O)c3cccs3)sc2c1
inactive: growth inhibition [1] -5.57% | growth inhibition [2] -7.59% | viability increase [3] 3.2% | viability [4] 87% | viability [5] 71.7% | inhibition [6] 0.45% | RAM network inhibition [7] 3.7%

Cn1c(C(=O)N2CCC(C(N)=O)CC2)cc2c(=O)n(C)c3ccccc3c21
inactive: growth inhibition [1] -2.25% | growth inhibition [2] 1.93% | viability increase [3] -0.97% | viability [4] 110% | viability [5] 99.3% | inhibition [6] 0.085% | RAM network inhibition [7] 2.21%

CCOCCOCN(C#N)c1nc(OC)nc(N(C)C)n1
inactive: growth inhibition [1] -5.92% | growth inhibition [2] 0.69% | viability increase [3] 1.74% | viability [4] 102% | viability [5] 99.9% | inhibition [6] 0.555% | RAM network inhibition [7] 2.46%

COc1ccc(NC(=O)C2CCN(C(=O)c3ccccc3)CC2)c(OC)c1
inactive: growth inhibition [1] 9.86% | growth inhibition [2] -0.9% | viability increase [3] -2.96% | viability [4] 95.8% | viability [5] 94.8% | inhibition [6] 2.57% | RAM network inhibition [7] 3.44%
